DENV2 CPE rescue = protects cells from dengue virus 2 cytopathic effect; CPE inhibition, % at 9.99 µM; DENV2-infected cells, cytopathic effect rescue, plate reader; AID 651640; 350,000 tested, 1.7% active; in the data active = CPE inhibition above about 20%, passing the limit was not always enough; inconclusive = no clear call, values can overlap the other calls; tested in BHK-21 cells;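 also: 0% = median of neutral control wells and 100% = median of positive control wells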
E-selectin induc = induces E-selectin expression in human endothelial cells; P16581; HUVEC E-selectin immunofluorescence imaging; normalized: neutral wells 0, TNF-alpha wells 100; activation, % at 7.58 µM; 260,000 tested, 0.37% active; AID 686992;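 active = mean E-selectin-positive cell signal at least 10% of the positive control, reached in at least 60% of replicates, without over 20% cell loss; inconclusive = no rule given, readout overlaps actives, possibly toxicity-flagged; inactive = the rest, including those meeting only one limit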
Target sequence (P16581 whole entry, looked up): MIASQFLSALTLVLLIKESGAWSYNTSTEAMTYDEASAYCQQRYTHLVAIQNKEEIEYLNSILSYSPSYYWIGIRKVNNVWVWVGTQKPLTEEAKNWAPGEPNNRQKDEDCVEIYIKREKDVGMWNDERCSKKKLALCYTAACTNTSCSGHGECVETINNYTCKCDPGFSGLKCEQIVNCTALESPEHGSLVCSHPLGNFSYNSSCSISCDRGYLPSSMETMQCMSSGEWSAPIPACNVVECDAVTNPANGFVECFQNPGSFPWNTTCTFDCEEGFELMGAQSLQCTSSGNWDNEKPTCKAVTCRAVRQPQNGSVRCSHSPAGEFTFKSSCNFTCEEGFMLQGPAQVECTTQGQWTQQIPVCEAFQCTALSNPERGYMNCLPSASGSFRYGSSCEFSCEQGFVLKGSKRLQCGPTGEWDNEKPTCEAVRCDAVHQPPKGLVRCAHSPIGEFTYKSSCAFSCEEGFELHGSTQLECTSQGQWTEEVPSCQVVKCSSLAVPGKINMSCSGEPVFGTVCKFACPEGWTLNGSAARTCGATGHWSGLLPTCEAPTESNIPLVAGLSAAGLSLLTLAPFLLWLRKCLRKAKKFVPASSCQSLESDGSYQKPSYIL
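Test system – human umbilical vein endothelial cells (HUVEC), E-selectin induction · Input – 3,000 HUVEC seeded per well · Buffer or medium – EGM-2, gelatin · Compound dosing – single-point compound dose · Detection – immunofluorescence imaging · Measure – percent E-selectin-positive cells · Controls – TNF-alpha high, DMSO low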
miR122 inh = miR-122 inhibition in Huh7 cells; Huh7 miR-122 Renilla luciferase sensor, 48 h; neutral wells = 0, positive control = 100; 340,000 tested, 0.3% active; activation (reporter increase), % at 12.5 µM;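 active = mean replicate activation score at least 90 and every replicate individually at or above 90; inconclusive = only one of the two criteria met; inactive = neither criterion met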;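 also: higher luciferase means less miR-122 activity so hits act as miR-122 inhibitors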
Cneo AK release = Cryptococcus neoformans lysis via adenylate kinase release; AID 651654; lysis activity, % at 15 µM; 360,000 tested, 0.2% active; C. neoformans lysis, adenylate kinase release luminescence, 4 h; normalised: neutral wells 0, clomiphene wells 100;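 active = mean lysis activity across replicates of at least 80%, whatever share of replicates individually reach that level; inactive = mean lysis activity below 80%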
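Assay system: Cryptococcus neoformans yeast cells / Dosing: single-point compound dose / Timing: 4 h at 37 °C static, read 1 h later / Measured by: luminescence of released adenylate kinase using an AK detection reagent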
Ecoli rRNA inh = inhibits bacterial ribosomal RNA function over humanized ribosomes; E. coli WT GFP vs humanized-ribosome RFP mutants, fluorescence, 24 h; stronger effect = lower value; DMSO median 0, no signal -100; GFP signal change (wild-type ribosome), % (test concentration not listed); 350,000 tested, 1.6% active; AID 720706;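 active = significant combined selectivity score with lowered wild-type GFP, culture density cut under 30%, mutant RFP and density less affected; inactive = any of these conditions unmet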
Active calls of the source: *; ? = inconclusive; . = no result shown; ! = not confirmed by another sample; [ ] = remark or other dose. Only some compounds are listed: those with a hit (about 3.1% of all), similar ones and a draw of the others.

SMILES | DENV2 CPE rescue | E-selectin induc | miR122 inh | Cneo AK release | Ecoli rRNA inh
C[C@H]1CN([C@@H](C)CO)C(=O)Cc2cc(NS(=O)(=O)c3ccc(F)cc3)ccc2O[C@@H]1CN(C)S(=O)(=O)c1ccc(F)cc1 | -10.6 | -0.3 | 60.9[16.7 µM] | 98.0* | -1.1
Cc1noc(C)c1NC(=O)Nc1cccc2c1O[C@@H](CN(C)C(=O)Nc1ccccc1)[C@@H](C)CN([C@@H](C)CO)C2=O | -3.0 | -3.3 | -8.7[16.7 µM] | -4.9 | -1.5
Nc1cccnc1Oc1ccc(F)cc1 | 0.0 | -0.7 | . | . | 6.7
O=C(NC1CCCC1)N1CC(=O)N2[C@H](CO)[C@H](c3ccc(-c4ccccc4)cc3)[C@@H]2C1 | . | . | . | . | -3.6
CS(=O)(=O)Nc1ccc2c(c1)[C@H]1C[C@@H](CC(=O)NCC3CC3)O[C@H](CO)[C@H]1O2 | 2.2 | 0.3 | -0.3[16.7 µM] | -1.7 | -0.6
O=C1C=CC(=O)N1c1ccc2c(c1)Cc1cc(F)ccc1-2 | -2.8 | . | -4.0 | 2.2 | .
Cc1nn(-c2ccccc2)c(N)c1N=Nc1cccnc1 | 0.5 | 0.0 | . | . | -22.1*
Cc1ccc(NC(=O)c2ccc3c(=O)n4c(nc3c2)CCCCC4)nc1 | -9.7 | 0.0 | -4.1 | -2.8 | -12.9
C[C@@H]1CN([C@H](C)CO)C(=O)c2cccc(NS(C)(=O)=O)c2O[C@@H]1CN(C)Cc1ccc(Oc2ccccc2)cc1 | ? | 40.9* | 0.3[16.7 µM] | -2.1 | -1.5
CN1OC[C@@H]2CN(C(=O)NC3CCCCC3)[C@H](c3ccc(N4CCCCC4)cc3)C[C@@H]21 | 22.3* | -0.2 | 3.8 | -0.6 | -6.3
C[C@@H]1CN([C@H](C)CO)C(=O)c2cc(N(C)C)ccc2O[C@@H]1CN(C)Cc1ccc(C(=O)Nc2ccccc2N)cc1 | -8.0 | . | 220.4*[16.7 µM] | 0.7 | .
C[C@@H]1CCCCO[C@@H](CN(C)Cc2ccc(C(F)(F)F)cc2)[C@H](C)CN([C@@H](C)CO)C(=O)c2cc(NC(=O)Nc3ccc4c(c3)OCO4)ccc2O1 | ? | 0.1 | -3.8[16.7 µM] | -0.8 | 2.5
COc1ccc(S(=O)(=O)NC2CCCCCC2)c(OC)c1 | ? | 0.8 | 28.9 | -0.5 | -3.1
O=CNc1cc(-c2ccsc2)cn2c(-c3ccccc3)cnc12 | ? | -0.2 | . | 145.5* | 14.4
CC1=Nc2cc(C(=O)NCC3CCCO3)ccc2Sc2ccc(Br)cc21 (stereo not drawn) | 1.6 | 1.8 | 3.8 | 0.2 | -21.8*
C/C=C/c1cccc(-c2nc(C(=O)NC3CCC3)cc3c2[C@@H](CCO)N([S@](=O)C(C)(C)C)C3)c1 | . | . | . | . | -3.0
O=C(C1CCCC1)N1C[C@H]2[C@@H](c3ccccc31)[C@@H](CO)N2C(=O)c1ccccc1 | 50.8* | -0.1 | 40.0[16.7 µM] | -2.2 | 1.1
O=C(CSc1ncnc2c1oc1ccccc12)Nc1cccc(C(F)(F)F)c1 | 36.5* | 0.3 | -1.8 | 1.0 | -8.8
Cn1cccc1/C=C1\SC(=S)N(NC(=O)c2ccccc2)C1=O | 4.7 | . | . | . | -7.2
Nc1nc(-c2ccccc2)c(N=Nc2cccnc2)s1 | 3.0 | -0.3 | . | . | 4.1
CCNC(=O)C[C@H]1CC[C@H]2[C@@H](COC[C@H](O)CN2C(=O)c2cccnc2)O1 | 94.4* | 0.0 | 0.0[16.7 µM] | 1.5 | 4.3
CC(=O)N(C)C[C@H]1Oc2ncc(-c3ccc(F)cc3)cc2C(=O)N([C@@H](C)CO)C[C@H]1C | 10.1 | 0.5 | 3.2[16.7 µM] | 4.8 | -0.1
CCC(C)Sc1cccc(-c2nc3ccc(C)cn3c2NC2CCCCC2)c1 (stereo not drawn) | 60.4*! | -0.1 | 36.2 | 3.1 | -5.1
C/C=C/c1ccc([C@H]2[C@@H](CO)N3C(=O)CN(C(=O)c4cccc(F)c4)C[C@@H]23)cc1 | 33.3* | 0.0 | . | . | 2.5
CC(=O)NC[C@H]1[C@@H](c2ccc(-c3cccc(F)c3)cc2)[C@@H](CO)N1C(=O)C1CC1 | -7.6 | 0.1 | . | . | -3.8
SMILES | DENV2 CPE rescue | E-selectin induc | miR122 inh | Cneo AK release | Ecoli rRNA inh
O=C(O)CN1C(=O)/C(=C\c2ccccc2OCc2ccc(F)cc2)SC1=S | -6.9 | 0.0 | -8.5 | -1.8 | -39.0*
CCC(=O)N1CC2(CN(Cc3ccc(OC)cc3)C2)c2c(n(C)c3cc(OC)ccc23)[C@H]1CO | -11.3 | -0.7 | . | . | -3.0
C[C@@H]1CN([C@H](C)CO)C(=O)c2cccc(NC(=O)c3ccncc3)c2O[C@@H]1CN(C)C(=O)Nc1ccccc1 | 54.2* | -0.3 | -0.3[16.7 µM] | 2.3 | 3.9
COc1ccc(-c2nc3ccc(Cl)cn3c2Cc2cccc(Cl)c2)cc1OC | 15.6 | 0.1 | 6.9 | 0.6 | -15.8
O=C(COc1ccccc1Cl)NC(=S)N1CCc2ccccc21 | -2.3 | . | . | . | -51.9*
O=C(C[C@@H]1CC[C@@H]2[C@H](COC[C@H](O)CN2C(=O)c2ccccc2F)O1)NCc1ccccc1 | ? | 0.2 | 1.1[16.7 µM] | 2.5 | 1.3
O=C(Nc1ccc(N2CCOCC2)c(S(=O)(=O)Nc2ccccc2Cl)c1)c1ccccc1 | -2.3 | . | . | -0.6 | -15.9
COC(=O)COc1ccc(Cl)cc1C1Nc2ccccc2C(=O)N1c1ccc(OC)cc1 (stereo not drawn) | . | . | -4.8 | -0.5 | -25.3*
Cc1ccc(C2=NOC(C)(c3nnc(-c4ccncc4)o3)C2)cc1 (stereo not drawn) | 58.1* | 0.0 | . | 0.6 | -8.9
COC(=O)[C@]1(Cc2ccccc2)N[C@H](CN(C)C(C)=O)[C@@H]2C(=O)N(C)C(=O)[C@@H]21 | 22.5* | 0.2 | . | 0.6 | 5.7
Clc1ccccc1-c1cc2nc(NCCCn3ccnc3)ccn2n1 | 31.6* | 0.1 | 1.4 | -1.0 | -2.6
Cc1noc(C)c1NC(=O)Nc1ccc2c(c1)C(=O)N([C@H](C)CO)C[C@H](C)[C@H](CN(C)Cc1ccc(Cl)c(Cl)c1)OCCCC[C@H](C)O2 | 26.6* | 0.0 | -3.6[16.7 µM] | -4.0 | -10.2
C[C@H](CO)N1C[C@H](C)[C@@H](CN(C)S(=O)(=O)c2ccc(Cl)cc2)Oc2ccc(NS(=O)(=O)c3ccc(F)cc3)cc2CC1=O | ? | 58.9* | -0.6[16.7 µM] | 1.3 | -3.5
Cc1ccc(S(=O)(=O)Nc2ccc3c(c2)C(=O)N([C@H](C)CO)C[C@H](C)[C@@H](CN(C)S(=O)(=O)c2ccccc2)O3)cc1 | 38.7* | 0.9 | 10.5[16.7 µM] | -1.9 | -2.1
C[C@H](CO)N1C[C@H](C)[C@H](CN(C)S(=O)(=O)c2ccc(F)cc2)OCCCC[C@H](C)Oc2ccc(NC(=O)CCCN(C)C)cc2C1=O | 33.6* | -0.2 | -3.4[16.7 µM] | -15.4 | 0.0
COc1ccccc1Cn1c(=S)[nH]c2ccc(F)cc2c1=O | -2.6 | -0.2 | 8.1 | 3.4 | -14.0*
CN=C(Nc1cc(C)nn1CCC#N)c1ccc(F)cc1 | -1.2 | . | -7.6 | -1.5 | 8.4
COc1ccc(S(=O)(=O)N2CC[C@H]3[C@H](CO)Nc4ccc(-c5ccc(C#N)cc5)cc4[C@H]32)cc1 | 2.1 | -0.6 | -1.2[16.7 µM] | -0.6 | -1.0
CCN(CC(=O)NCc1cccs1)C(=O)/C=C/c1ccc(OC)cc1OC | 30.4* | 12.3 | 1.0 | 0.1 | -4.7
CN(CC(=O)Nc1ccc(Cl)cc1)CC(=O)Nc1cc(Cl)ccc1C#N | 0.2 | . | 9.6 | -0.4 | -38.2*
O=C(C[C@H]1C=C[C@@H](NC(=O)Nc2ccc3c(c2)OCO3)[C@@H](CO)O1)NCc1ccccc1 | . | . | . | . | 0.5
COc1ccc2c3c(n(C)c2c1)[C@H](CO)N(C(=O)Nc1ccc(F)cc1)CC31CN(C(=O)NC(C)C)C1 | . | . | . | . | -3.6
